From ChEMBL document CHEMBL1134327, “Design, synthesis, and pharmacological evaluation of thapsigargin analogues for targeting apoptosis to prostatic cancer cells” (2001)
“And” between values parts separate entries of the source, which are not always exact repeats. Equal entries are not always repeated.

What was measured:
[1] = organism: Oryctolagus cuniculus; test: Inhibition of rabbit skeletal muscle sarcoplasmic and endoplasmic reticulum [Ca(2+)]-dependent ATPases(SERCA) activity
How it was run: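 Rabbit skeletal-muscle SR microsomes were prepared by differential centrifugation with a 0.6 M KCl wash. Buffer was pH 7.5 Tris with KCl, MgCl2, EGTA/CaCl2 and A23187. Doses were in nmol/mg SR protein. Activity is % of uninhibited control in triplicate, corrected for residual Ca²⁺-independent ATPase.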

[2] = organism: Oryctolagus cuniculus; test: Inhibition of rabbit skeletal muscle SERCA activity relative to TG
[3] = Increase in cytosolic [Ca2+] concentration in TSU-Pr1 cells at given effective cytotoxic concentration.; assay type: functional, Homo sapiens
[4] = Loss of clonogenic survival of human prostate cancer TSU-Pr1 cells.; assay type: functional; details: read-out: LC50 (the source's name)
How it was run: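 TSU-Pr1 human prostatic cancer cells treated with each analogue. Clonogenic survival compared with untreated controls. Value reported as LC50 (µM), the concentration producing 50% loss of clonogenic survival.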

[5] = Loss of clonogenic survival of human prostate cancer TSU-Pr1 cells relative to TG was determined; assay type: functional

Compound | ID50 (nM (mg SR protein)-1) [1] | Activity [2] | Activity [3] | CC50 [4] [nM] | Activity [5] | [Ca2+] [3] [nM]
C/C=C(/C)C(=O)O[C@H]1C(C)=C2[C@H]([C@@H]1OC(=O)CCCCCCC)[C@@](C)(OC(C)=O)C[C@H](OC(=O)CCCCCCCCCCCNC(=O)[C@H](C)N)[C@@]1(O)[C@H]2OC(=O)[C@@]1(C)O | 16.5 | 1.2 | 410 nM and 338 nM | 280 | 9.3 | –
C/C=C(/C)C(=O)O[C@H]1C(C)=C2[C@H]([C@@H]1OC(=O)CCCCCCC)[C@@](C)(OC(C)=O)C[C@H](OC(=O)CCCCCCCCCCCNC(=O)[C@@H](N)CO)[C@@]1(O)[C@H]2OC(=O)[C@@]1(C)O | 10.3 | 0.8 | – | 890 | 30 | –
C/C=C(/C)C(=O)O[C@H]1C(C)=C2[C@H]([C@@H]1OC(=O)CCCCCCC)[C@@](C)(OC(C)=O)C[C@H](OC(=O)CCc1ccc(NC(=O)[C@@H](N)CC(C)C)cc1)[C@@]1(O)[C@H]2OC(=O)[C@@]1(C)O | 466 | 35 | – | 880 | 29 | –
C/C=C(/C)C(=O)O[C@H]1C(C)=C2[C@H]([C@@H]1OC(=O)CCCCCCC)[C@@](C)(OC(C)=O)C[C@H](OC(=O)CCCCCNC(=O)[C@@H](N)CC(C)C)[C@@]1(O)[C@H]2OC(=O)[C@@]1(C)O | 3840 | 287 | 84 nM and 40 nM | > 20000 | >667 | –
C/C=C(/C)C(=O)O[C@H]1C(C)=C2[C@H]([C@@H]1OC(=O)CCCCCCC)[C@@](C)(OC(C)=O)C[C@H](OC(=O)CCCCCCN)[C@@]1(O)[C@H]2OC(=O)[C@@]1(C)O | 1210 | 90 | 209 nM | 10900 | 364 | –
C/C=C(/C)C(=O)O[C@H]1C(C)=C2[C@H]([C@@H]1OC(=O)CCCCCCC)[C@@](C)(OC(C)=O)C[C@H](OC(=O)CCCCCCCCCCCNC(=O)[C@@H](N)Cc1ccccc1)[C@@]1(O)[C@H]2OC(=O)[C@@]1(C)O | – | – | 446 nM and 406 nM | 210 | 7 | –
C/C=C(/C)C(=O)O[C@H]1C(C)=C2[C@H]([C@@H]1OC(=O)CCCCCCC)[C@@](C)(OC(C)=O)C[C@H](OC(=O)CCCCCCCCCCCN)[C@@]1(O)[C@H]2OC(=O)[C@@]1(C)O | 35 | 2.6 | 369 nM and 235 nM | 1160 | 39 | –
C/C=C(/C)C(=O)O[C@H]1C(C)=C2[C@H]([C@@H]1OC(=O)CCCCCCC)[C@@](C)(OC(C)=O)C[C@H](OC(=O)CCCCCCCCCCN)[C@@]1(O)[C@H]2OC(=O)[C@@]1(C)O | 40 | 3 | 420 nM and 242 nM | 750 | 25 | –
C/C=C(/C)C(=O)O[C@H]1C(C)=C2[C@H]([C@@H]1OC(=O)CCCCCCC)[C@@](C)(OC(C)=O)C[C@H](OC(=O)CCCCCCCN)[C@@]1(O)[C@H]2OC(=O)[C@@]1(C)O | 223 | 17 | 217 nM | 3850 | 128 | –
C/C=C(/C)C(=O)O[C@H]1C(C)=C2[C@H]([C@@H]1OC(=O)CCCCCCC)[C@@](C)(OC(C)=O)C[C@H](OC(=O)CCCCCN)[C@@]1(O)[C@H]2OC(=O)[C@@]1(C)O | 1330 | 99 | 284 nM | > 20000 | >667 | –
C/C=C(/C)C(=O)O[C@H]1C(C)=C2[C@H]([C@@H]1OC(=O)CCCCCCC)[C@@](C)(OC(C)=O)C[C@H](OC(=O)CCCCCCCCCCCNC(=O)[C@@H](N)CC(C)C)[C@@]1(O)[C@H]2OC(=O)[C@@]1(C)O | 45 | 3.4 | 414 nM | 30 | 1 | 173
C/C=C(/C)C(=O)O[C@H]1C(C)=C2[C@H]([C@@H]1OC(=O)CCCCCCC)[C@@](C)(OC(C)=O)C[C@H](OC(=O)CCC)[C@@]1(O)[C@H]2OC(=O)[C@@]1(C)O [THAPSIGARGIN] | 13.4 | 1 | – | 30 | 1 | –
